Columns and labels:
[1] = target: Adrenergic receptor beta (Homo sapiens) (UniProt P08588+P07550+P13945); assay: Intrinsic Sympathomimetic Activity (ISA) determined from the ratio of the maximal compound and isoprenaline induced tachycardia in anesthetized ganglion blocked cats following intravenous administration; format: functional, organism-based; conditions: Felis catus; target entry is the homologue from another species
Outline: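 Ganglion-blocked (pempidine 5 mg kg⁻¹ iv) anesthetized cats at 37 °C; heart rate from blood pressure pulse. Full isoprenaline dose-response (0.01–10 μg kg⁻¹) obtained first. Cannula washed with saline, then cumulative iv dose-response to compound in 50% PEG 400, raised until maximal heart-rate increase. ISA is the ratio of maximal compound-induced to isoprenaline-induced tachycardia.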

[2] = target: Beta-1 adrenergic receptor (Homo sapiens) (UniProt P08588); conditions: Felis catus
Chain of Beta-1 adrenergic receptor (Homo sapiens) (P08588 whole entry, looked up, the tested form may be a part): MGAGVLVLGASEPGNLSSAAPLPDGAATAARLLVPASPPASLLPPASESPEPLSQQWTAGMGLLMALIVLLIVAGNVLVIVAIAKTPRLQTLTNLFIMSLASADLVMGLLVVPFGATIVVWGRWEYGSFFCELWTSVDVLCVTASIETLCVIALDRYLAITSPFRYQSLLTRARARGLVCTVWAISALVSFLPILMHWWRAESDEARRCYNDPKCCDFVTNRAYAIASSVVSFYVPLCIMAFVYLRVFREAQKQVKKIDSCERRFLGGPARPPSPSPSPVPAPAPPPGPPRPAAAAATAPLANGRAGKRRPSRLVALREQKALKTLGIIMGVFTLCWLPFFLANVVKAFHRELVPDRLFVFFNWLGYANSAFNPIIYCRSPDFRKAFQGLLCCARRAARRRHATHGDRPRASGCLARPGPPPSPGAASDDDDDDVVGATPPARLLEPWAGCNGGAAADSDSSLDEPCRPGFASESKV

Rattus norvegicus [3] = assay: Dose required to produce a 50% increase in blood flow to the autoperfused hindquarters of the anesthetized rat; format: functional
Outline: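 Anesthetized normotensive rats with autoperfused hindquarters. Intravenous bolus doses. ED50 (μmol kg⁻¹) is dose giving 50% increase in hindquarter blood flow, read from a dose-response curve. At least three animals at a minimum of three doses; 95% confidence intervals by Fieller's theorem.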

Rattus norvegicus [4] = assay: Dose required to produce a fall in blood pressure of 40 mmHg in the anesthetized rat; format: functional
Outline: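 Anesthetized normotensive rats dosed by intravenous injection. ED40 (μmol kg⁻¹) is dose lowering blood pressure by 40 mmHg, taken from a dose-response curve. At least three animals, minimum three doses; 95% confidence intervals via Fieller's theorem.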

Felis catus [5] = assay: Beta-1-adrenoceptor antagonsim of compound expressed as inhibition of isoprenaline-induced tachycardia in the ganglion-blocked anesthetized cat at 10 uM/Kg dose; format: functional
Felis catus [6] = assay: Intrinsic Sympathomimetic Activity(ISA) determined from the ratio of the maximal compound and isoprenaline induced tachycardia in anesthetized ganglion blocked cats following intravenous administration; format: functional
Outline: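 Anaesthetised cats; cephalic vein cannulated; rectal temperature held at 37 °C. Ganglion block with pempidine 5 mg kg⁻¹ iv, then waited for BP and heart rate to stabilise. Heart rate taken from the BP pulse. Isoprenaline tachycardia curve run at 0.01–10 μg kg⁻¹ iv, then a cumulative compound curve in 50% PEG 400, raised to maximal tachycardia. ISA = maximal compound/isoprenaline tachycardia ratio.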

[7] = target: Beta-1 adrenergic receptor (Homo sapiens) (UniProt P08588); assay: Beta-1 adrenergic receptor antagonsim of compound expressed as inhibition of isoprenaline-induced tachycardia in the ganglion-blocked anesthetized cat; format: functional; conditions: Felis catus
Outline: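 Ganglion-blocked anesthetized cats (pempidine 5 mg kg⁻¹ iv, left to stabilize; rectal temperature held at 37 °C; heart rate from blood pressure pulse). Compounds given iv via cephalic vein. ID50 is dose for 50% inhibition of standard isoprenaline-induced tachycardia. Percent inhibition logit-transformed; ≥3 animals, ≥3 doses; 95% confidence limits by Fieller's theorem.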

Row | SMILES | ISA [1] | ID50 [2] | ED50 (Rattus norvegicus [3]) | ED40 (Rattus norvegicus [4]) | Inhibition (Felis catus [5]) | ISA (Felis catus [6]) | ID50 [7]
1 | C=CCOc1ccccc1OCC(O)CNC(C)C (stereo unspecified) | 0.2 | 0.04 µmol/kg | – | – | – | – | –
2 | CC1CC(=O)NN=C1c1ccc(NC(=O)CCNCC(O)COc2ccccc2S(C)(=O)=O)cc1.Cl (stereo unspecified) | < 0.3 | 4 µmol/kg | 2.4 µmol/kg | 3.9 µM/kg | – | – | –
3 | Br.CC1CC(=O)NN=C1c1ccc(NC(=O)CCNCC(O)COc2ccccc2)cc1 (stereo unspecified) | 0.86 | – | 1.5 µmol/kg | 0.6 µM/kg | – | – | –
4 | COc1ccccc1OCC(O)CNCCC(=O)Nc1ccc(C2=NNC(=O)CC2)cc1 (stereo unspecified) | 0.6 | 0.7 µmol/kg | 4.3 µmol/kg | 11 µM/kg | – | – | –
5 | Cc1ccccc1OCC(O)CNCCC(=O)Nc1ccc(C2=NNC(=O)CC2C)cc1 (stereo unspecified) | 0.59 | – | 2 µmol/kg | 0.5 µM/kg | – | – | –
6 | CC(C)(C)NCC(O)COc1ccccc1-c1ccc(NN)nn1 (stereo unspecified) [PRIZIDILOL] | 0.2 | 0.06 µmol/kg | 10 µmol/kg | 14 µM/kg | – | – | –
7 | CC1CC(=O)NN=C1c1ccc(NC(=O)CCNCC(O)COc2cccc3[nH]ccc23)cc1.Cl (stereo unspecified) | 0.46 | 0.09 µmol/kg | 4.4 µmol/kg | 2.9 µM/kg | – | – | –
8 | CC1CC(=O)NN=C1c1ccc(NC(=O)CCNCC(O)COc2ccc(CCOCC3CC3)cc2)cc1 (stereo unspecified) | 0.05 | 1 µmol/kg | 1.6 µmol/kg | 2.4 µM/kg | – | – | –
9 | CC(=O)Nc1ccc(C2=NNC(=O)CC2C)cc1 (stereo unspecified) | – | – | 0.1 µmol/kg | 0.18 µM/kg | – | – | –
10 | Nc1ccc(-c2ccc(O)nn2)cc1 | – | – | 20 µmol/kg | 1 µM/kg | – | – | –
11 | N#Cc1ccccc1OCC(O)CNCCC(=O)Nc1ccc(C2=NNC(=O)CC2)cc1 (stereo unspecified) | – | > 1 µmol/kg | 1.7 µmol/kg | 3.5 µM/kg | – | – | –
12 | Cc1ccccc1OCC(O)CNCC(=O)Nc1ccc(C2=NNC(=O)CC2C)cc1 (stereo unspecified) | – | > 5 µmol/kg | 2.7 µmol/kg | <2 µM/kg | – | – | –
13 | CC1CC(=O)NN=C1c1ccc(NC(=O)CCN)cc1 (stereo unspecified) | – | – | 0.2 µmol/kg | 0.2 µM/kg | – | – | –
14 | N#Cc1ccccc1OCC(O)CNCC(=O)Nc1ccc(C2=NNC(=O)CC2)cc1 (stereo unspecified) | 0.55 | – | 14 µmol/kg | 30 µM/kg | – | – | –
15 | CC1CC(=O)NN=C1c1ccc(NC(=O)CCNCC(O)COc2ccccc2C#N)cc1 (stereo unspecified) | 0.63 | – | 2.3 µmol/kg | 1 µM/kg | – | – | –
16 | COc1ccccc1OCC(O)CNCC(=O)Nc1ccc(C2=NNC(=O)CC2)cc1 (stereo unspecified) | 0.42 | 10 µmol/kg | 4.6 µmol/kg | 11.5 µM/kg | – | – | –
17 | Cc1cccc(OCC(O)CNCCC(=O)Nc2ccc(C3=NNC(=O)CC3C)cc2)c1C (stereo unspecified) | 0.14 | 0.6 µmol/kg | 2.4 µmol/kg | 2.5 µM/kg | – | – | –
18 | Cc1ccccc1OCC(O)CNCCC(=O)Nc1ccc(C2=NNC(=O)CC2)cc1 (stereo unspecified) | 0.14 | 1.4 µmol/kg | 6 µmol/kg | 9.4 µM/kg | – | – | –
19 | COc1ccccc1OCC(O)CNCC(=O)Nc1ccc(C2=NNC(=O)CC2C)cc1 (stereo unspecified) | 0.37 | 2.6 µmol/kg | 3 µmol/kg | <4 µM/kg | – | – | –
20 | O=C1CCC(c2ccc(NC(=O)CNCC(O)COc3cccc4ccccc34)cc2)=NN1 (stereo unspecified) | 0.1 | – | 1.4 µmol/kg | 28 µM/kg | 30% | – | –
21 | NNc1nncc2ccccc12 [HYDRALAZINE] | – | – | 0.6 µmol/kg | 1 µM/kg | – | – | –
22 | COCCc1ccc(OCC(O)CNCCC(=O)Nc2ccc(C3=NNC(=O)CC3C)cc2)cc1 (stereo unspecified) | 0.04 | 2 µmol/kg | 6 µmol/kg | 3 µM/kg | – | – | –
23 | CC(=O)Nc1ccc(C2=NNC(=O)CC2)cc1 | – | – | 4 µmol/kg | 1 µM/kg | – | – | –
24 | CC1CC(=O)NN=C1c1ccc(NC(=O)CCNCC(O)COc2ccccc2N2CCOCC2)cc1 (stereo unspecified) | 0.24 | 0.5 µmol/kg | 1.8 µmol/kg | 3.6 µM/kg | – | – | –
25 | CC1CC(=O)NN=C1c1ccc(NC(=O)CNCC(O)COc2ccccc2C#N)cc1 (stereo unspecified) | 0.53 | > 8 µmol/kg | 0.9 µmol/kg | 2 µM/kg | – | – | –
26 | CC(C)NCC(O)COc1cccc2[nH]ccc12 (stereo unspecified) [PINDOLOL] | – | – | – | – | – | 0.7 | –
27 | Cc1ccccc1OCC(O)CNCC(=O)Nc1ccc(C2=NNC(=O)CC2)cc1 (stereo unspecified) | 0.55 | – | 2 µmol/kg | 6 µM/kg | – | – | 9 µmol/kg
28 | COc1ccccc1OCC(O)CNCCC(=O)Nc1ccc(C2=NNC(=O)CC2C)cc1 (stereo unspecified) | 0.48 | 0.7 µmol/kg | 3 µmol/kg | 2 µM/kg | – | – | –

— ChEMBL document CHEMBL1124244, “Design and synthesis of a series of combined vasodilator/beta-adrenoceptor antagonists based on 6-arylpyridazinones” (1988)
